According to ChEMBL document CHEMBL1926628, “Febrifugine analogue compounds: synthesis and antimalarial evaluation” (Bioorg Med Chem, 2012):

Experiments:
Plasmodium falciparum [1] = experiment: Antimalarial activity against Plasmodium falciparum Dd2 infected in human A positive erythrocytes assessed as inhibition of [G-3H]-hypoxanthine uptake after 24 hrs by liquid scintillation counting; type: functional, organism-based; details: Dd2, 24 h
Plasmodium falciparum [2] = experiment: Antimalarial activity against Plasmodium falciparum TM4 infected in human A positive erythrocytes assessed as inhibition of [G-3H]-hypoxanthine uptake after 24 hrs by liquid scintillation counting; type: functional, organism-based; details: TM4, 24 h
Plasmodium falciparum [3] = experiment: Antimalarial activity against chloroquine-sensitive Plasmodium falciparum 3D7 infected in human A positive erythrocytes assessed as inhibition of [G-3H]-hypoxanthine uptake after 24 hrs by liquid scintillation counting; type: functional, organism-based; details: 3D7, 24 h
Plasmodium falciparum [4] = experiment: Antimalarial activity against chloroquine-resistant Plasmodium falciparum VS/1 infected in human A positive erythrocytes assessed as inhibition of [G-3H]-hypoxanthine uptake after 24 hrs by liquid scintillation counting; type: functional; details: VS/1, 24 h
Plasmodium falciparum [5] = experiment: Antimalarial activity against chloroquine-resistant Plasmodium falciparum K1 infected in human A positive erythrocytes assessed as inhibition of [G-3H]-hypoxanthine uptake after 24 hrs by liquid scintillation counting; type: functional, organism-based; details: K1, 24 h
Plasmodium falciparum [6] = experiment: Antimalarial activity against Plasmodium falciparum PH3 infected in human A positive erythrocytes assessed as inhibition of [G-3H]-hypoxanthine uptake after 24 hrs by liquid scintillation counting; type: functional, organism-based; details: PH3, 24 h
Plasmodium falciparum [7] = experiment: Antimalarial activity against chloroquine-resistant Plasmodium falciparum TM6 infected in human A positive erythrocytes assessed as inhibition of [G-3H]-hypoxanthine uptake after 24 hrs by liquid scintillation counting; type: functional, organism-based; details: TM6, 24 h
[8] = Acute toxicity in po dosed Sprague-Dawley rat assessed as maximum tolerated dose; type: organism-based; details: in vivo
Plasmodium berghei [9] = experiment: Antimalarial activity against blood stage of Plasmodium berghei NK65 infected in po dosed rat assessed as inhibition of parasite growth; type: functional
In short: (§1)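 Blood-stage Plasmodium berghei NK65 infection in rodents. Compounds were given by the route stated in each line. ED50 is the dose in mg/kg giving 50% parasite growth inhibition relative to the untreated blank control. Procedure follows earlier reports.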

Plasmodium berghei [10] = experiment: Antimalarial activity against blood stage of Plasmodium berghei NK65 infected in po dosed rat assessed as minimum curative dose; type: functional
In short: (§2)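 Rodents infected with blood-stage Plasmodium berghei NK65 were dosed by the route given in each line. Read-out was the minimum clearance dose (MCD), the lowest dose clearing parasites, reported in mg/kg. Method follows earlier reports.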

[11] = Therapeutic index, ratio of MTD for Sprague-Dawley rat to MCD for blood stage of Plasmodium berghei NK65; details: read-out: TI
In short: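 MCD (minimum clearance dose) comes from rodents infected with blood-stage P. berghei NK65, dosed orally except artesunate, which was given iv. MTD (maximum tolerated dose) comes from Sprague–Dawley rats. Both are in mg/kg. Therapeutic index is MTD divided by MCD.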

Rattus norvegicus = organism: Rattus norvegicus; experiment: Ratio of compound MTD to febrifugine MTD in Sprague-Dawley rat; type: ADME, organism-based; details: in vivo
Plasmodium falciparum [12] = experiment: Antimalarial activity against chloroquine-resistant Plasmodium falciparum FVO infected in Aotus monkey assessed as cure rate at 2 mg/kg, po qd for 3 days; type: functional
In short: (§3)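 Aotus monkeys carrying chloroquine-resistant P. falciparum FVO were dosed orally once daily for 3 days at 2, 4, 8 or 16 mg/kg/day. Dosing began the day after parasitemia reached approximately 5,000 organisms per mm³. Cure means parasitemia cleared with no recrudescence. Cure rate is animals cured over total tested.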

Plasmodium falciparum [13] = experiment: Antimalarial activity against chloroquine-resistant Plasmodium falciparum FVO infected in Aotus monkey assessed as cure rate at 16 mg/kg, po qd for 3 days; type: functional; in short: as §3
Plasmodium falciparum [14] = experiment: Antimalarial activity against chloroquine-resistant Plasmodium falciparum FVO infected in Aotus monkey assessed as cure rate at 8 mg/kg, po qd for 3 days; type: functional; in short: as §3
Plasmodium falciparum [15] = experiment: Antimalarial activity against chloroquine-resistant Plasmodium falciparum FVO infected in Aotus monkey assessed as cure rate at 4 mg/kg, po qd for 3 days; type: functional; in short: as §3
Plasmodium berghei [16] = experiment: Antimalarial activity against blood stage of Plasmodium berghei NK65 infected in iv dosed rat assessed as inhibition of parasite growth; type: functional; in short: as §1
Plasmodium berghei [17] = experiment: Antimalarial activity against blood stage of Plasmodium berghei NK65 infected in iv dosed rat assessed as minimum curative dose; type: functional; in short: as §2

Row | SMILES | IC50 (Plasmodium falciparum [1]) [nM] | IC50 (Plasmodium falciparum [2]) [nM] | IC50 (Plasmodium falciparum [3]) [nM] | IC50 (Plasmodium falciparum [4]) [nM] | IC50 (Plasmodium falciparum [5]) [nM] | IC50 (Plasmodium falciparum [6]) [nM] | IC50 (Plasmodium falciparum [7]) [nM] | MTD [8] [mg/kg] | ED50 (Plasmodium berghei [9]) [mg/kg] | MCD (Plasmodium berghei [10]) [mg/kg] | selectivity ratio [11] | Ratio (Rattus norvegicus) | Activity (Plasmodium falciparum [12]) [%] | Activity (Plasmodium falciparum [13]) [%] | Activity (Plasmodium falciparum [14]) [%] | Activity (Plasmodium falciparum [15]) [%] | ED50 (Plasmodium berghei [16]) [mg/kg] | MCD (Plasmodium berghei [17]) [mg/kg]
1 | CCN(CC)Cc1cc(Nc2ccnc3cc(Cl)ccc23)ccc1O | 9.1 | 15.2 | 4.9 | 8.7 | 21.2 | 15.9 | 7.5 | – | – | – | – | – | – | – | – | – | – | –
2 | O=C(Cn1cnc2ccccc2c1=O)[C@H]1NCC[C@@H]1O | 4.5 | 7.9 | 2.8 | 5.6 | 3.9 | 1.4 | 3.1 | 100 | 1.7 | 9.9 | 10 | – | – | – | – | – | – | –
3 | O=C(Cn1cnc2cccnc2c1=O)[C@H]1NCC[C@@H]1O | 2.3 | 4.1 | 1.8 | 3.6 | 3.1 | 1.1 | 2.1 | 450 | 1.2 | 7.1 | 63 | > 10 | – | – | – | – | – | –
4 | O=C(Cn1cnc2ccncc2c1=O)[C@H]1NCC[C@@H]1O | 2.2 | 3 | 1.4 | 4.1 | 2.8 | 1 | 3.4 | 350 | 1 | 7.5 | 47 | > 10 | – | – | – | – | – | –
5 | O=C(Cn1cnc2cccc(F)c2c1=O)[C@H]1NCC[C@@H]1O | 8.1 | 6.2 | 5.7 | 5.3 | 5.9 | 2.5 | 3.9 | 400 | 1.1 | 6.3 | 63 | > 10 | – | – | – | – | – | –
6 | O=C(Cn1cnc2cccc(C(F)(F)F)c2c1=O)[C@H]1NCC[C@@H]1O | 6.3 | 7.4 | 2.7 | 11.2 | 4.7 | 3.2 | 2.5 | 400 | 0.95 | 6.7 | 60 | > 10 | – | – | – | – | – | –
7 | O=C(Cn1cnc2cccnc2c1=O)[C@H]1NCC[C@@H]1OCc1ccccc1 | 0.17 | 0.33 | 0.21 | 0.13 | 0.24 | 0.2 | 0.08 | 250 | 0.19 | 1.7 | 147 | – | 25 | 100 | 80 | 71 | – | –
8 | CCO[C@H]1CCN[C@@H]1C(=O)Cn1cnc2cccc(F)c2c1=O | 0.26 | 0.22 | 0.21 | 0.25 | 0.24 | 0.18 | 0.17 | 250 | 0.31 | 1.9 | 132 | – | 50 | 100 | 100 | 67 | – | –
9 | CC(C)O[C@H]1CCN[C@@H]1C(=O)Cn1cnc2cccc(C(F)(F)F)c2c1=O | 0.78 | 0.39 | 0.36 | 0.68 | 0.61 | 0.54 | 0.31 | 250 | 0.23 | 2.4 | 104 | – | – | – | – | – | – | –
10 | O=C(Cn1cnc2cccnc2c1=O)[C@H]1NCC[C@H]1O | 21.9 | 32.7 | 16.3 | 28.7 | 19.8 | 11.4 | 13.2 | – | – | – | – | – | – | – | – | – | – | –
11 | O=C(Cn1cnc2cccc(C(F)(F)F)c2c1=O)[C@H]1NCC[C@H]1O | 31.8 | 51.9 | 19.6 | 36.5 | 24.2 | 21.2 | 25.6 | – | – | – | – | – | – | – | – | – | – | –
12 | O=C(Cn1cnc2cccnc2c1=O)[C@@H]1NCC[C@H]1O | 2.4 | 4 | 1.9 | 3.7 | 3.3 | 1 | 2 | – | – | – | – | – | – | – | – | – | – | –
13 | O=C(Cn1cnc2cccc(C(F)(F)F)c2c1=O)[C@@H]1NCC[C@H]1O | 6.1 | 7.3 | 2.6 | 11 | 4.8 | 3.4 | 2.7 | – | – | – | – | – | – | – | – | – | – | –
14 | C[C@H]1[C@H](OC(=O)CCC(=O)O)O[C@@H]2O[C@@]3(C)CC[C@H]4[C@H](C)CC[C@@H]1[C@@]24OO3 [ARTESUNATE] | – | – | – | – | – | – | – | – | – | – | 37 | – | – | – | – | – | 0.55 | 6.8
15 | CCN(CC)CCCC(C)Nc1ccnc2cc(Cl)ccc12 (configuration not stated) [CHLOROQUINE] | – | – | – | – | – | – | – | – | 4.5 | 40 | – | – | – | – | – | – | – | –
16 | O=C(C[C@@H]1NCCC[C@H]1O)Cn1cnc2ccccc2c1=O [FEBRIFUGINE] | 2.1 | 5.4 | – | 4.2 | 2 | – | 3.1 | 35 | 2.3 | 12 | 3 | – | – | – | – | – | – | –
17 | OC(c1cc(C(F)(F)F)nc2c(C(F)(F)F)cccc12)C1CCCCN1 (configuration not stated) [MEFLOQUINE] | – | – | – | – | – | – | – | – | 1.1 | 9.9 | 61 | – | – | – | – | – | – | –
